Most compounds without a hit are left out; they make up all but 2.6% or so of the library.
SENP1 FRET inh: human SENP1 catalytic domain inhibitors, primary screen, biochemical, FRET, uHTS. AID 624204, 2012. 0.21% of 360,000 active. recombinant SENP1 catalytic domain, CyPet-SUMO1-YPet FRET cleavage. inhibition, % at 10 µM. Sentrin-specific protease 1 (Homo sapiens), Q9P0U3;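 active = inhibition at least 30% at 10 µM, raw YFP signal under a set limit, fluorescence ratio 0.5 to 1.5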;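 note: 0% = enzyme with DMSO and 100% = no enzyme wells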
Target sequence (Q9P0U3 419-644 limits assumed): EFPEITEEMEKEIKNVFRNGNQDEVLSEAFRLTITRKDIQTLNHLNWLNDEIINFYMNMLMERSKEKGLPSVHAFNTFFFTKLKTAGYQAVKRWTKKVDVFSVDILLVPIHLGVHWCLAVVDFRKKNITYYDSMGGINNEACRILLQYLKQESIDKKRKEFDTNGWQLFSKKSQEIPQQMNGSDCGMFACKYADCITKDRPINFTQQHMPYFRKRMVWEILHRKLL
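Compound: 10 µM single point, 0.5% DMSO; Test system: hSENP1 catalytic domain, recombinant; Timing: 50 min reaction at room temperature; Technique: FRET, CFP and YFP emission; Control set: no-enzyme wells low, DMSO-plus-enzyme wells high control.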
SENP8 block-1: human SENP8 protease inhibitors, primary screen, biochemical, fluorescence, Nedd8 protein substrate, uHTS | Sentrin-specific protease 8 (Homo sapiens), Q96LD8 | recombinant SENP8 | 0.64% of 360,000 active | inhibition, % at 20 µM | AID 602440, 2012; in the data active = inhibition mostly above about 40%, no sharp cut-off; inactive = mostly below about 27%
Target sequence (Q96LD8 whole entry, looked up): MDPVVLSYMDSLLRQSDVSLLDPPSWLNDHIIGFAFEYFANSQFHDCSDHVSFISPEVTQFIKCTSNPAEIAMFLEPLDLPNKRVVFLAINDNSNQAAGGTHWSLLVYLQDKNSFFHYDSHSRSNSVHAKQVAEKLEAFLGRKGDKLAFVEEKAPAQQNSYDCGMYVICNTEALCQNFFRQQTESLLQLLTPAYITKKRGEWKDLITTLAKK
SENP6 block: SENP6 protease inhibitors, primary screen, biochemical, luminescence, uHTS | 1.8% of 330,000 active | Recombinant SENP6 catalytic domain, aminoluciferin luminescence | inhibition, % at 10 µM | Sentrin-specific protease 6 (Homo sapiens), Q9GZR1 | AID 2599, 2010;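 active = inhibition above about 50% at the single tested dose, limit read from the data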;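 note: plate controls were DMSO wells with enzyme for no effect and DMSO wells lacking enzyme for full effect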
SENP8 block-2: SENP8 protease inhibitors, primary screen, biochemical, luminescence | Sentrin-specific protease 8 (Homo sapiens), Q96LD8 | purified SENP8, Z-RLRGG-aminoluciferin cleavage | inhibition, % at 10 µM | 1.2% of 330,000 active; in the data active = inhibition above about 50%
Platelet DG rel: inhibitors of platelet dense granule secretion, primary screen, cell-based, MLPCN, human platelets | 0.22% of 300,000 active | inhibition, %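 (compounds screened at 7.5 µM in platelet-rich plasma)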 | AID 1663, 2009 | human platelet-rich plasma, SFLLRN dense granule ATP release, luminescence;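 active = mean replicate score, as percent of positive control, at or above 50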
SENP7 block: SENP7 protease inhibitors, primary screen, biochemical, luminescence, uHTS; Sentrin-specific protease 7 (Homo sapiens), Q9BQF6; recombinant SENP7, Z-RLRGG-aminoluciferin luminescence, 40 min; inhibition, % at 5 µM; 1.5% of 330,000 active;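 active = inhibition above about 50% at the single test dose, limit read from the data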;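 note: plate controls were DMSO with enzyme for no effect and no enzyme buffer wells for full effect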
SENP8 conf: SENP8 protease inhibitors, retest, confirmation, biochemical, luminescence, single concentration; shares compounds with SENP7 block; Recombinant SENP8, Z-RLRGG-aminoluciferin luminescence, 60 min; inhibition, % at 12.5 µM; 40% of 6,200 active; AID 488912, 2010;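 active = mean inhibition across replicates above about 50%, limit read from the data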
SENP6 confirm: SENP6 protease inhibitors, confirmation, biochemical, luminescence, single concentration | 58% of 6,200 active | shares compounds with SENP7 block | inhibition, % at 12.5 µM | recombinant SENP6, Z-RLRGG-aminoluciferin luminescence
SENP7 confirm: SENP7 protease inhibitors, retest, confirmation, biochemical, luminescence, single concentration. shares compounds with SENP7 block. 69% of 6,200 active. inhibition, % at 12.5 µM. AID 488917, 2010. recombinant SENP7, Z-RLRGG-aminoluciferin luminescence, 40 min
Casp3 SENP sel: caspase-3 protease inhibitors, confirmation, selectivity assay for SENP inhibitor project, biochemical, single concentration; shares compounds with SENP7 block; purified caspase-3, Z-DEVD-aminoluciferin luminescence, 60 min; inhibition, % at 12.5 µM; 60% of 6,200 active; AID 488918, 2010;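 active = mean inhibition above about 50%, limit read from the data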;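 note: plate controls were enzyme with DMSO for no effect and wells without caspase-3 for full effect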
Luc interf: luminescence interference (SENP counter-screen); Pre-incubated SENP8/Z-RLRGG-aminoluciferin, luciferase luminescence interference; AID 488919; inhibition, % at 12.5 µM; 39% of 6,200 active; shares compounds with SENP7 block;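 active = mean inhibition above about 50% when retested at one dose, limit read from the data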;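 note: plate controls were DMSO wells with completed reaction for no effect and substrate without enzyme for full effect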
The depositor's hits bear a star; u = inconclusive; x = no result given.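 Rule for the calls, unless noted: active = mean inhibition above about 50% in the one-dose retest (limit read from the data); inactive = the rest.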

SMILES	SENP1 FRET inh	SENP8 block-1	SENP6 block	SENP8 block-2	Platelet DG rel	SENP7 block	SENP8 conf	SENP6 confirm	SENP7 confirm	Casp3 SENP sel	Luc interf
O=C(N/N=C/c1cccc(Oc2ccccc2)c1)c1cccc(O)c1	-1	5	60*	37	7	38	48	43	62*	28	22
CCNC(=O)C1(C)CCN(C(=O)c2cccs2)C1 (stereo not given)	0	11	x	x	x	x	x	x	x	x	x
O=C(N/N=C/c1ccc(-c2ccccc2Cl)o1)c1ccccc1	-2	-312	4	0	2	0	x	x	x	x	x
Cc1ccc(-c2ccc(=O)n(Cc3cccc(Br)c3)n2)cc1	0	-18	-8	-8	0	7	x	x	x	x	x
Fc1cccc(/C=N/Nc2nccnc2Cl)c1	-1	-220	97*	93*	u	99*	96*	96*	102*	98*	96*
Clc1ccccc1CNCc1ccc2c(c1)OCO2	-1	3	x	x	x	x	x	x	x	x	x
CCOC(=O)c1cccc(NC(=O)CSc2nnc(-c3ccncc3)n2CCCOC)c1	0	-1	-20	-8	1	99*	-12	-5	-5	2	3
CSc1ncccc1C(=O)OCc1ccc([N+](=O)[O-])cc1	0	10	-1	-8	-5	9	x	x	x	x	x
O=C(/C=C\Nc1ccccc1Br)c1ccc2c(c1)OCO2	-37	-20	87*	86*	12	89*	84*	93*	98*	78*	8
Cn1c(NC(=O)c2ccc(F)cc2)nc2ccccc21	1	-36	80*	65*	5	78*	46	75*	95*	86*	17
COC(=O)c1c(-c2cccnc2)csc1NC(=O)c1ccc2c(c1)OCO2	-16	-465	72*	73*	u	95*	12	21	21	36	0
O=C(Nc1ccc(OC(=O)c2cccs2)cc1)c1ccco1	1	28	87*	67*	17	82*	72*	72*	94*	77*	44
O=C(CCN1C(=O)/C(=C\c2ccccc2F)SC1=S)Nc1ccc(C(=O)O)c(O)c1	3	10	66*	64*	-3	12	78*	73*	67*	12	52*
CCCc1cc2c(=O)c(-c3ccc4c(c3)OCCO4)coc2cc1OC(=O)c1ccco1	-1	11	6	8	2	-1	x	x	x	x	x
O=C1/C(=C/c2cccc(F)c2)Oc2cc(O)ccc21	-19	-256	52*	36	11	47	70*	64*	81*	44	34
Cc1cc(C)nc(SCC(=O)NNS(=O)(=O)c2ccc(C#N)cc2)n1	1	2	3	4	x	2	x	x	x	x	x
O=C(Nc1sc2c(c1C(=O)O)CCCC2)c1cccs1	-1	-42	93*	85*	-3	56*	3	90*	98*	86*	90*
CC(/C=N/N1CCN(c2ccccc2)CC1)=C\c1ccccc1	0	14	0	11	12	75*	-10	-6	-9	25	-3
COc1cc(CNC[C@H]2O[C@@H](n3cnc(C(N)=O)n3)[C@H](O)[C@@H]2O)ccc1OCc1cccc(Cl)c1	-3	16	x	x	x	x	x	x	x	x	x
Cc1[nH]c(C)c(S(=O)(=O)NCCc2ccc(S(N)(=O)=O)cc2)c1C(=O)N1CCCC1	0	9	6	5	3	-3	x	x	x	x	x
Cn1c(=O)cc(SCC(=O)NCCC2=CCCCC2)c2ccc(Cl)cc21	-2	14	-1	0	-3	6	x	x	x	x	x
CSCCC(C(=O)Nc1c(C)cccc1C)N1CCN(c2ccc(F)cc2)CC1 (stereo not given)	-1	21	x	x	x	x	x	x	x	x	x
Cc1csc(NC(=O)c2cc3c(s2)-c2ccccc2OC3)n1	-83	-355	-9	-7	6	8	x	x	x	x	x
O=C(c1cccs1)N1CCc2ccccc21	-1	8	60*	40	4	61*	35	38	80*	76*	59*
Oc1cc(CNC2CCCCC2)c(O)cc1CNC1CCCCC1	14	27	x	x	x	x	x	x	x	x	x
SMILES	SENP1 FRET inh	SENP8 block-1	SENP6 block	SENP8 block-2	Platelet DG rel	SENP7 block	SENP8 conf	SENP6 confirm	SENP7 confirm	Casp3 SENP sel	Luc interf
CCCNC(=O)C1(C)CCN(C(=O)c2ccc3sccc3c2)C1 (stereo not given)	-1	11	x	x	x	x	x	x	x	x	x
O=C(O)c1ccc(-c2nc(-c3cccc(C(F)(F)F)c3)cs2)cc1	-1	-62	x	x	-7	x	x	x	x	x	x
O=C(CCN1C(=O)S/C(=C/c2ccccc2)C1=O)Nc1ccc(C(=O)O)c(O)c1	1	5	57*	45	4	10	60*	55*	74*	32	65*
CC1CCCN(C(=O)COC(=O)C2CCN(S(=O)(=O)c3ccc4c(c3)OCCO4)CC2)C1 (stereo not given)	1	16	-9	-15	-44	-12	x	x	x	x	x
COc1cc(/C=N/N2CCOCC2)ccc1OC(=O)c1ccco1	1	-2	60*	40	19	70*	60*	57*	88*	67*	77*
Cc1csc(NC(=O)c2cn3ccccc3n2)n1	-1	-5	84*	70*	57*	85*	65*	86*	97*	95*	16
CCCNC(=O)C1(C)CCCN(Cc2cccc(C#N)c2)C1 (stereo not given)	1	16	x	x	x	x	x	x	x	x	x
CSCCC(NC(=O)c1ccc(Cl)c([N+](=O)[O-])c1)C(=O)N1CCN(C/C=C/c2ccccc2)CC1 (stereo not given)	0	7	-27	-7	-18	7	x	x	x	x	x
CC(C)(C)c1ccc(C(=O)Nc2ccc(NC(=O)C(=O)O)cc2)o1	4	9	3	-3	-2	-4	x	x	x	x	x
